Reference: ChEMBL document CHEMBL1122273, “5-sulfamoylorthanilic acids, a sulfonamide series with salidiuretic activity” (J Med Chem, 1983)

Key:
[1] = Partion coefficient in octanol/H2O system at pH=7; assay type: physicochemical
In short: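 Partition between octanol and Britton-Robinson buffer, measured across pH 0–13; value read at pH 7.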

[2] = Solubility of compound in water was determined; assay type: physicochemical; settings: buffer
[3] = test system: Canis familiaris; assay: Saluretic activity in the dog measured as concentration of Na+ in urinary excretion (2 animals/dose) at (dose 0.1 mg/Kg, perorally); assay type: functional, Canis lupus familiaris, Urine
In short: (§1)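 Male beagles trained to rest on a table and to accept stomach tube and catheter. Food withdrawn 24 h before, tap water ad libitum. Bladder emptied by catheter, then 20 mL/kg tap water by stomach tube. Catheterized hourly up to 8 h with 4 mL/kg water orally each time; first 2 h urine served as control. Oral dosing after second catheterization. Pooled 1–6 h urine; Na⁺/K⁺ by flame photometry, Cl⁻ argentometrically.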

[4] = test system: Canis familiaris; assay: Saluretic activity in the dog measured as concentration of Na+ in urinary excretion (2 animals/dose) at (dose 1.56 mg/Kg, perorally); assay type: functional, Canis lupus familiaris, Urine; in short: as §1
[5] = test system: Canis familiaris; assay: Diuretic activity in the dog (2 animals/dose) at (dose 0.1 mg/Kg), when administered perorally; assay type: functional, Canis lupus familiaris, Urine
In short: (§2)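 Trained male beagles, fasted 24 h with tap water ad libitum. Bladder emptied by catheter, then 20 mL/kg tap water by stomach tube, with 4 mL/kg water at each hourly catheterization up to 8 h. The first 2 h of urine served as control. Oral dosing came after the second catheterization, and 1–6 h urine was pooled. Na⁺ and K⁺ were measured by flame photometry, Cl⁻ argentometrically, in mequiv/kg.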

[6] = test system: Canis familiaris; assay: Diuretic activity in the dog (2 animals/dose) at (dose 0.4 mg/Kg), when administered perorally; assay type: functional, Canis lupus familiaris, Urine; in short: as §2
[7] = test system: Canis familiaris; assay: Diuretic activity in the dog (2 animals/dose) at (dose 1.56 mg/Kg), when administered perorally; assay type: functional, Canis lupus familiaris, Urine; in short: as §2
[8] = test system: Canis familiaris; assay: Saluretic activity in the dog measured as concentration of K+ in urinary excretion (2 animals/dose) at (dose 0.1 mg/Kg, perorally); assay type: functional, Canis lupus familiaris, Urine
In short: (§3)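 Male beagles trained to the procedures, food withdrawn 24 h before, tap water ad libitum. Bladder emptied by catheter, then 20 mL/kg tap water by stomach tube, plus 4 mL/kg orally at each hourly catheterization up to 8 h. The first 2 h of urine served as control. Compound given orally after the second catheterization. Urine from 1–6 h post-dose pooled; Na⁺ and K⁺ by flame photometry, Cl⁻ argentometrically, in mequiv/kg.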

[9] = test system: Canis familiaris; assay: Saluretic activity in the dog measured as concentration of K+ in urinary excretion (2 animals/dose) at (dose 0.4 mg/Kg, perorally); assay type: functional, Canis lupus familiaris, Urine; in short: as §3
[10] = test system: Canis familiaris; assay: Saluretic activity in the dog measured as concentration of K+ in urinary excretion (2 animals/dose) at (dose 1.56 mg/Kg, perorally); assay type: functional, Canis lupus familiaris, Urine; in short: as §3
[11] = test system: Canis familiaris; assay: Saluretic activity in the dog measured as concentration of Cl - in urinary excretion (2 animals/dose) at (dose 0.1 mg/Kg, perorally); assay type: functional, Canis lupus familiaris, Urine; in short: as §3
[12] = test system: Canis familiaris; assay: Saluretic activity in the dog measured as concentration of K+ in urinary excretion (2 animals/dose) at (dose 12.5 mg/Kg, perorally); assay type: functional, Canis lupus familiaris, Urine; in short: as §1
[13] = test system: Canis familiaris; assay: Saluretic activity in the dog measured as concentration of Cl - in urinary excretion (2 animals/dose) at (dose 1.56 mg/Kg, perorally); assay type: functional, Canis lupus familiaris, Urine; in short: as §3
[14] = test system: Canis familiaris; assay: Saluretic activity in the dog measured as concentration of Cl - in urinary excretion (2 animals/dose) at (dose 0.4 mg/Kg, perorally); assay type: functional, Canis lupus familiaris, Urine; in short: as §3
[15] = test system: Canis familiaris; assay: Urinary excretion collected at 1-24 hr time after oral administration in dog (four animals per dose) at dose 0.39 mg/kg.; assay type: functional, Canis lupus familiaris, Urine
In short: (§4)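 Trained male beagles, four per dose, fasted 24 h with tap water ad libitum. After bladder emptying, given 20 mL/kg tap water by stomach tube, then 4 mL/kg at each hourly catheterization; 2 h control collection, then oral dosing. Urine volume and Na⁺ (flame photometry) reported for 1–6, 7–24 and 1–24 h post-dose periods.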

[16] = test system: Canis familiaris; assay: Urinary excretion collected at 1-24 hr time after oral administration in dog (four animals per dose) at dose 1.56 mg/kg.; assay type: functional, Canis lupus familiaris, Urine; in short: as §4
[17] = test system: Canis familiaris; assay: sodium excretion collected at 1-24 h time after oral administration in dog (four animals per dose) at dose 6.25 mg/kg.; assay type: functional, Canis lupus familiaris; in short: as §4
[18] = test system: Canis familiaris; assay: sodium excretion collected at 7-24 hr time after oral administration in dog (four animals per dose) at dose 1.56 mg/kg.; assay type: functional, Canis lupus familiaris; in short: as §4
[19] = test system: Canis familiaris; assay: Urinary excretion collected at 7-24 hr time after oral administration in dog (four animals per dose) at dose 1.56 mg/kg.; assay type: functional, Canis lupus familiaris, Urine; in short: as §4
[20] = test system: Canis familiaris; assay: Urinary excretion collected at 7-24 hr time after oral administration in dog (four animals per dose) at dose 6.25 mg/kg.; assay type: functional, Canis lupus familiaris, Urine; in short: as §4
[21] = organism: Rattus norvegicus; assay: Diuretic activity in the rats, determined by a modified Lipschitz test; assay type: functional, Urine
In short: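 Modified Lipschitz test: rats deprived of water 24 h, grouped in threes of similar weight in diuresis funnels. Oral dose of 50 mg/kg, suspended in 2% starch solution, by stomach tube.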

[22] = organism: Rattus norvegicus; assay: Saluretic activity in the rat measured as concentration of chloride in urine; assay type: functional
In short: (§5)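 Rats deprived of food 24 h, water ad libitum, dosed 50 mg/kg by stomach tube as suspension in 2% starch, no extra water load. Groups of three in diuresis funnels; urine over first 5 h collected. Na⁺ and K⁺ by flame photometry, Cl⁻ argentometrically; expressed as mequiv/kg.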

[23] = organism: Rattus norvegicus; assay: Saluretic activity in the rat measured as concentration of K+ in urine; assay type: functional; in short: as §5
[24] = It is the ratio, measured as saluretic activity in the dog as concentration of Cl- in urinary excretion (dose 0.1 mg/Kg, perorally) to that of (Na+)+(K+); assay type: functional, Urine; in short: as §2
[25] = It is the ratio, measured as saluretic activity in the dog as concentration of Na+ in urinary excretion (dose 0.1 mg/Kg, perorally) to that of K; assay type: functional, Urine; in short: as §2
[26] = It is the ratio, measured as saluretic activity in the dog as concentration of Na+ in urinary excretion (dose 0.4 mg/Kg, perorally) to that of K; assay type: functional, Urine; in short: as §2
[27] = organism: Rattus norvegicus; assay: Saluretic activity in the rat measured as concentration of Na+ in urine; assay type: functional; in short: as §5
[28] = Dissociation constant, pK1 was determined using sodium salt
[29] = Dissociation constant, pK2 was determined using sodium salt
[30] = test system: Canis familiaris; assay: sodium excretion collected at 1-24 hr time after oral administration in dog (four animals per dose) dosed at 0.05 mg/kg.; assay type: functional, Canis lupus familiaris; in short: as §4
[31] = test system: Canis familiaris; assay: sodium excretion collected at 7-24 hr time after oral administration in dog (four animals per dose) dosed at 0.39 mg/kg.; assay type: functional, Canis lupus familiaris
In short: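 Trained male beagles, food withdrawn 24 h beforehand with tap water ad libitum. Bladder emptied by catheter, then 20 mL/kg tap water by stomach tube. Catheterized hourly (up to 8 h) with 4 mL/kg water orally each time. First 2 h of urine served as control. Compound given orally after second catheterization. Na⁺ measured flame-photometrically, in mequiv/kg.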

[32] = test system: Canis familiaris; assay: urinary excretion collected at 7-24 hr time after oral administration in dog (four animals per dose) dosed at 0.05 mg/kg.; assay type: functional, Canis lupus familiaris, Urine

Compound	Partition coefficient [1]	Solubility [2] [%]	Saluretic activity [3] [m equiv 6hr-1 kg-1]	Saluretic activity [4] [m equiv 6hr-1 kg-1]	Diuretic activity [5] [ml kg-1 6hr-1]	Diuretic activity [6] [ml kg-1 6hr-1]	Diuretic activity [7] [ml kg-1 6hr-1]	Saluretic activity [8] [m equiv 6hr-1 kg-1]	Saluretic activity [9] [m equiv 6hr-1 kg-1]	Saldiuretic activity [11] [m equiv 6hr-1 kg-1]	Saldiuretic activity [13] [m equiv 6hr-1 kg-1]	Saldiuretic activity [14] [m equiv 6hr-1 kg-1]	Diuretic activity [21] [mL/kg]	Saluretic activity [22] [m equiv 5hr-1 kg-1]	Saluretic activity [23] [m equiv 5hr-1 kg-1]	Ratio [24]	Ratio [25]	Ratio [26]	Saluretic activity [27] [m equiv 5hr-1 kg-1]	pKa [28]	further results
NS(=O)(=O)c1cc(S(=O)(=O)[O-])c(NCc2ccco2)cc1Oc1ccccc1.[Na+]	0.12	20	1.19	4.89	30	36.4	71.4	0.15	0.34	0.27	5.47	1.65	4.1	9.6	2.1	0.8	1.2	3.5	7	0.5	Saluretic activity [10]: 1 m equiv 6hr-1 kg-1; Saldiuretic activity [12]: 1.17 m equiv 6hr-1 kg-1; Urinary excretion [15]: 50.9 mL/kg; Urinary excretion [16]: 78.9 mL/kg; Na+ excretion [17]: 8.55 mequiv kg-1; Na+ excretion [18]: 0.48 mequiv kg-1; Urinary excretion [19]: 12.3 mL/kg; Urinary excretion [20]: 38.3 mL/kg; pKa [29]: 10.2
CN(c1ccccc1)c1cc(NCc2ccco2)c(S(=O)(=O)[O-])cc1S(N)(=O)=O.[Na+]	0.28	4	3.08	5.74	54.3	75.3	69.4	0.72	1.28	3.99	6.79	6.34	4.6	9.4	2.4	1.1	4.3	4.1	8.2	1	Saldiuretic activity [10]: 1.17 m equiv 6hr-1 kg-1; Na+ excretion [30]: 1.51 mequiv kg-1; Na+ excretion [31]: 0.55 mequiv kg-1; Urinary excretion [32]: 10.1 mL/kg; pKa [29]: 10.5
